Assay outcomes: PubChem, several laboratories
BB579 growth dn: yeast BB579 growth reduction in restrictive medium; S. cerevisiae BB579 growth, OD615, 48 h; AID 804; inhibition, % at 10 µM; 140,000 tested, 0.51% active;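 active = inhibition above a set limit, 3 SD over the mean compound inhibition, cut at about 44% in these data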
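Detection: OD615 turbidity measurement; Material: Saccharomyces cerevisiae DeaD strain BB579, replicative lifespan model yeast; Timing: 48 h exposure, 30 °C; Doses: single 10 µM dose; Medium: CSMM-D restrictive synthetic medium containing dextrose (glucose); Controls: amphotericin B at 10 µg/mL as positive control.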
RBBP9 inhibitor: blocks human serine hydrolase RBBP9 | O75884 | 220,000 tested, 0.2% active | inhibition, % at 7.94 µM | recombinant RBBP9, FP-Rh probe fluorescence polarization;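 active = inhibition above the campaign mean of all tested compounds plus 3 SD, cut at about 14% in these data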
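System: RBBP9 protein / Quantity: 2.5 µM RBBP9 dispensing solution, before mixing / Also added: Serine-hydrolase probe FP-Rh, 375 nM pre-mixing / Dosing: 7.94 µM single dose, 0.794% DMSO / Timing: enzyme-compound preincubation 30 min, then probe labeling 45 min, 25 °C / Signal: FP readout at 525/598 nm / Controls: DMSO-treated enzyme wells and wells lacking RBBP9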
SDO1 yeast rescue: compounds rescuing growth of sdo1-depleted yeast, bone marrow failure model; S. cerevisiae sdo1-depleted JHY4D growth rescue, OD600 30 h; hits give high values; pdr5 snq2 efflux-pump mutant strain; z-score at 10 µM; 140,000 tested, 0.21% active; AID 817;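 active = z-score above 3 at both the 24 hr and the 30 hr optical density reads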
Yeast lifespan up: yeast lifespan extension; S. cerevisiae growth with nicotinamide, OD615; deaD strain in restrictive glucose medium; inhibition of the nicotinamide effect, % at 10 µM; 130,000 tested, 0.68% active;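 active = inhibition above a set limit, placed 3 SD over the median of all compounds, cut at about 26% in these data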
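assay system = DeaD-strain S. cerevisiae | buffer or medium = restrictive glucose medium | reagent = 1.5 mM nicotinamide | compound = 10 µM single point, 0.25% DMSO | incubation = 48 h compound exposure at 30 °C, humidified | signal = OD615 measurement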
TbHK1 inh: blocks Trypanosoma brucei hexokinase 1 activity | inhibition, % at 10 µM | AID 1430 | 220,000 tested, 0.11% active | recombinant TbHK1, G6PDH-coupled NADH A340;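 active = inhibition of 50% or more in the single-dose primary screen; inactive = inhibition below 50%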
NCF1 inh: inhibitors of human p47phox binding; P14598; p47phox/p22phox peptide binding, fluorescence polarization, 2 h; inhibition, % at 24.7 µM; 220,000 tested, 0.53% active; AID 1274;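 active = inhibition above about 30%, limit read from the data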
Target sequence (P14598 whole entry, looked up): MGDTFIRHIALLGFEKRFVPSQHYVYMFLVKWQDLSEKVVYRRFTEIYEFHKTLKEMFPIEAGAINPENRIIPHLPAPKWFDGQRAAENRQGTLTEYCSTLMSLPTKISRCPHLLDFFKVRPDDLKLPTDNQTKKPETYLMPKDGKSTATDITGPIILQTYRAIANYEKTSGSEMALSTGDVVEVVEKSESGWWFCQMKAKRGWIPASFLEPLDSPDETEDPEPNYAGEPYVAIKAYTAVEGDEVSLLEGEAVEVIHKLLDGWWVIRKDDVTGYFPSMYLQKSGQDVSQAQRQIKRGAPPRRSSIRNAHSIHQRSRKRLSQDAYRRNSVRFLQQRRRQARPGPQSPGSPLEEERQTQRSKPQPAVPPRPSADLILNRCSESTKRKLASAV
A number is an active result; 0 = inactive; - = no result given. Compounds with a hit are over-represented: about 1.6% of the library has one in this group of screens.

SMILES	BB579 growth dn	RBBP9 inhibitor	SDO1 yeast rescue	Yeast lifespan up	TbHK1 inh	NCF1 inh
O=C(/C=C/c1cccc([N+](=O)[O-])c1)c1cccs1	0	0	0	28	0	0
CCOC(=O)c1cccc(NC(=O)C(C)N2C(=O)c3ccccc3C2=O)c1 (stereo not drawn)	0	0	0	0	0	0
CC1(C)NC(=O)N(CC(O)CN2CCCCC2)C1=O (stereo not drawn)	0	0	0	0	0	0
COc1ccccc1NC(=O)C(=O)/C=C(\O)c1ccccc1	-	0	-	-	0	0
CC(C)(C)c1ccc(-c2noc(-c3ccno3)n2)cc1	-	0	-	-	0	0
Cc1ccc(NC(=S)NCCc2c[nH]c3ccccc23)cc1	0	0	0	0	0	0
CCOC(=O)c1c(CSC(=N)N)n(-c2ccc(Br)cc2)c2cc(Br)c(OC(C)=O)cc12	0	0	0	0	0	92.7
CN(C)S(=O)(=O)N(CC(=O)N1CCN(c2ccccc2)CC1)c1ccccc1	-	0	-	-	0	0
Nc1cc(C(=O)O)ccc1Nc1ccc(F)c(F)c1	0	0	0	0	0	30.2
COc1cccc(-n2nc3c(=O)n(Cc4ccccc4Cl)nc(C)c3c2C)c1	0	0	0	0	0	84
O=C(O)CCCCCN1C(=O)/C(=C/c2ccncc2)SC1=S	0	0	0	40.0	0	0
CC(=O)c1ccc(-c2ccc(C(=O)N3CCCc4ccccc43)o2)cc1	-	0	-	-	0	0
CC(C)c1ccc2c(c1)C1(NN=C(c3ccccc3)S1)C(=O)N2 (stereo not drawn)	78	0	0	-	0	0
O=[N+]([O-])c1cnn(-c2nc(-c3cccs3)cc(C(F)(F)F)n2)c1	-	0	-	-	0	0
CCOc1cc(/C=N/NC(=O)Nc2ccccc2)ccc1O	-	0	-	-	0	75
COC(=O)c1ccc2c(=O)n(Cc3ccco3)c(SCC(=O)Nc3ccccc3Cl)nc2c1	0	0	0	0	0	46
COc1ccc(N2Cc3cccc(C(=O)O)c3C2=O)cc1	0	0	0	29	0	0
O=c1cc(O)c2c(=O)n(-c3ccccc3)c3c(c2o1)CCCCC3	0	0	0	78	0	0
Cc1ccc(NC(=O)Cn2nc(C)c(S(=O)(=O)N(C)C)c2C)cc1	-	0	-	-	0	0
Cc1csc2c(N(C)CCO)ncnc12	-	0	-	-	0	0
COC1=C(c2ccccc2)C(=O)c2ccccc2C1=O	68	0	0	0	0	0
CCc1ccccc1NC(=O)CC1CS(=O)(=O)CC1CC(=O)Nc1ccccc1CC (stereo not drawn)	0	0	0	0	0	0
CC1=NNC(=O)C1CC(=O)N/N=C(\C)c1cccs1 (stereo not drawn)	-	0	-	-	0	0
O=C(Nc1ccc2oc(=O)ccc2c1)c1cc2ccccc2o1	0	0	0	-	0	32.2
CCCc1cc(C(=O)NC2CCCCC2)no1	43	0	0	0	0	0
SMILES	BB579 growth dn	RBBP9 inhibitor	SDO1 yeast rescue	Yeast lifespan up	TbHK1 inh	NCF1 inh
O=C1NN(c2ccccc2)C(=O)/C1=C/c1coc2ccccc2c1=O	0	0	0	26.2	0	0
COc1ccc(CSCC(=O)N/N=C/c2ccccc2O)cc1	-	0	-	-	0	0
CCn1c(=O)c([N+](=O)[O-])c(NCCCn2ccnc2)c2ccccc21	-	0	-	-	0	0
Cc1cccc(-n2cnc3c(sc4nc(N5CCOCC5)c5c(c43)CCCC5)c2=O)c1	-	0	-	-	0	0
CCN(CC)c1ccc(NC(=O)Cn2c(C(C)NC(=O)c3ccccc3)nc3ccccc32)cc1 (stereo not drawn)	0	0	0	0	0	39
COc1cc(NC2c3ccccc3C(=O)N2c2ccc(C)cn2)cc(OC)c1OC (stereo not drawn)	0	0	0	27	0	0
COc1ccccc1C(=O)NCC(=O)N/N=C/c1cccc(Cl)c1	-	0	-	-	0	0
COc1ccc2[nH]cc(S(=O)(=O)c3ccc(C(C)C)cc3)c(=O)c2c1	-	0	-	-	0	0
Cc1nc(NC(=O)c2cccc(-c3cc4ccccc4oc3=O)c2)ccc1Br	0	0	0	0	0	41
O=C(CSc1nc2ccccc2c(=O)n1-c1ccccc1)NC(=O)CN1CCCC1=O	-	0	-	-	0	0
COC(=O)c1cc(NC(=O)/C=C/c2ccccc2)ccc1O	-	0	-	-	0	0
